Compounds with a hit are over-represented: about 4.1% of the library has one in this group of screens.
STAT1 activator – STAT1 signaling activators, primary screen, cell-based, HTS, luciferase reporter; NIH 3T3 STAT1-luciferase reporter, IFN-gamma, luminescence; 100% = IFN-gamma alone, no compound; activation (% of control), % at 5.5 µM; actives 2.6% (n = 200,000);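 active = activation above the screen-wide mean activation plus 3 SD, cut at about 130% in these data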;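 note: raw ratio to IFN-gamma control signal so 100% means no change and 0% no light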
APP 5'UTR act – activators of APP 5'UTR luciferase reporter, primary screen, SH-SY5Y cells; SH-SY5Y APP 5'UTR luciferase reporter, luminescence; zero percent = DMSO vehicle wells; activation, % at 2 µM; actives 1% (n = 190,000); AID 1276, 2008;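 active = activation above a set limit, based on mean plus 3 SD of controls, cut at about 140% in these data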
FLuc stim CS – FLuc activators, initial screening, artefact control for FLuc-dependent activation tests, biochemical, ATPlite luminescence; Luciferin 4-monooxygenase (Photinus pyralis), P08659; ATPlite luciferase biochemical, 10 min; 0 = ATP-free wells, 1 = DMSO control; activation factor at 10 µM; 200,000 tested, under 10 active; AID 1027, 2008;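 active = luciferase activation factor, scaled between plate controls, of at least 2 with compound at 10 µM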
Target sequence (P08659 whole entry, looked up): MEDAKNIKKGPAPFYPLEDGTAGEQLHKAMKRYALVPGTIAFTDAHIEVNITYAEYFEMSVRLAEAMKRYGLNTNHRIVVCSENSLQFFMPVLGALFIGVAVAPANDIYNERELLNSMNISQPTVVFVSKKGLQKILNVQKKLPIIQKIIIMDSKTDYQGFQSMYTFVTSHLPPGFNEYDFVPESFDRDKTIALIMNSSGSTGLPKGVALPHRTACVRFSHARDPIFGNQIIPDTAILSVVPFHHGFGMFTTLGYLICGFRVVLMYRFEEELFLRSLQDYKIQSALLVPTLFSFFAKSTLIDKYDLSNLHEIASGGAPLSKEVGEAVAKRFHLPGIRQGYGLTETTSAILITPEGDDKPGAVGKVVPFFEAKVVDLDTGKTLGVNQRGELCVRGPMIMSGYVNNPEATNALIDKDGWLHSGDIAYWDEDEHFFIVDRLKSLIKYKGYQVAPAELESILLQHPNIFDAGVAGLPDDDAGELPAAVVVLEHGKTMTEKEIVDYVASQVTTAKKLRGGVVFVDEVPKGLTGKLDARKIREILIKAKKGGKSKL
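test system = cell-free luciferase reagent | medium = PBS as buffer for the ATP substrate | dosing = test compounds dosed from 2 mM stocks in 100% DMSO | incubation = 10 min at ambient temperature | detection = luminescence measurement of luciferase light output | benchmarks = low control with PBS replacing ATP, high control enzyme plus ATP without compound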
NF-kB neuron act – activators of NF-kB expression in neurons, primary screen, cell-based, HTS | actives 1.6% (n = 190,000) | fold change at 12.5 µM | human neuronal cells, NF-kB reporter expression; hits give high values; in the data active = fold change above about 3.3
FLuc inhib CS – firefly luciferase enzyme inhibitors, primary screen, artefact control for luciferase-based inhibitor screens, biochemical, luminescence, ATPLite; actives 1.5% (n = 200,000); inhibition, % at 10 µM; AID 1006, 2008; 10 min; Luciferin 4-monooxygenase (Photinus pyralis), P08659;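 active = inhibition above about 50% when tested at 10 µM, limit read from the data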
Starred values were filed as active, the others as inactive; . = no result shown.

SMILES | STAT1 activator | APP 5'UTR act | FLuc stim CS | NF-kB neuron act | FLuc inhib CS
O=C(CCc1nnc(-c2ccsc2)o1)N1CCc2c(Cl)cccc2C1 | 129.2* | 41.7 | 1 | 2.22 | -4.2
O=C(OCc1nc2ccccc2s1)c1cccs1 | 136.9* | -7.0 | 0.7 | 1.23 | 29.7
CN(C)/C=C/C(=O)c1ccc(Br)s1 | 116.7 | 15.5 | 1 | 1.48 | 3.7
Cn1c(=O)c2c(nc(N3CCN(Cc4ccccc4)CC3)n2CCSc2ncccn2)n(C)c1=O | . | . | 1 | . | -3.6
CCOc1cc(C(=O)Nc2cc(C)ccn2)cc(OCC)c1OCC | 107.7 | 3.0 | 1 | 1.09 | -0.5
COc1cccc(-c2noc(-c3ccc(Br)o3)n2)c1 | 136.3* | 95.0 | 0.5 | 3.6* | 46.4
CC1=NN(C(N)=S)C(=O)C1N=Nc1ccc(C)cc1C (stereo not drawn) | 137.1* | 57.5 | 0.7 | 3.2 | 29.6
COc1ccc(C(C)C)cc1S(=O)(=O)n1cnc(C)c1 | 103.0 | -1.0 | 1.1 | 1.09 | -5.9
Cc1ccc(NC(=O)N/C=C/c2ccccc2)cc1 | 146.0* | 104.9 | 0.9 | 1.54 | 12.3
O=C(Nc1ccc(Cl)cn1)Nc1ccccc1F | 138.7* | 16.8 | 1 | 2.25 | -4.7
CC1=NC(=O)C(N=Nc2cccc(C(=O)O)c2)N1c1ccccc1 (stereo not drawn) | 73.5 | 86.6 | 0.5 | 9.47* | 54.0*
CCNC(=O)COC(=O)c1ccc(-c2nc3ccccc3s2)s1 | 98.2 | 52.0 | 0.1 | 1.09 | 86.7*
NC(N)=N/N=C/c1ccc(OCc2ccc(Cl)cc2)cc1 | 112.3 | 111.1 | 0.9 | 5.98* | 7.2
O=[N+]([O-])c1cccc(/C=N/Nc2nc(NCc3ccccc3)nc(N3CCOCC3)n2)c1O | 94.1 | -32.5 | 1 | 1.2 | -4.4
CCOC(=O)c1nn(-c2ccc(C)c(C)c2)cc1O | 101.0 | 114.0 | 0.5 | 2.9 | 50.1*
Cc1ccc(NC2Nc3cc(C)nn3S2)c(C)c1 (stereo not drawn) | 142.3* | 62.0 | 0.8 | 2.68 | 20.0
Cc1cc2nccc(-c3ccc(Cl)c([N+](=O)[O-])c3)n2n1 | 98.0 | 9.0 | 1.1 | 1.19 | -5.8
C1=Nc2ccccc2CN1c1ccccc1 | 130.2* | 19.4 | 0.9 | 1.97 | 13.3
CN(c1ccccc1)c1cc(=O)[nH]c(=O)[nH]1 | 103.8 | -6.7 | 1.1 | 0.93 | -7.8
N#Cc1nc(-c2ccco2)oc1NCc1ccco1 | 98.2 | 4.8 | 1 | 1.5 | -3.7
COc1ccc(-c2cc3nc(C)cc(N)n3n2)cc1 | 77.9 | 147.4* | 0 | 4.14* | 95.3*
CSCCC(NC(=O)c1cccc([N+](=O)[O-])c1)c1nc2ccccc2[nH]1 (stereo not drawn) | 96.7 | -0.3 | 1.1 | 0.67 | -9.2
CCOc1ccc(NC(=O)c2ccc(NC(=O)COC(=O)Cc3ccc(OC)cc3)cc2)cc1 | 136.3* | 106.9 | 1.1 | 1.66 | -5.3
CN(C)/C=C/C(=O)c1cnc(-c2ccccc2Cl)s1 | 139.2* | 116.4 | 0.6 | 3.52* | 42.8
Cc1nc2ccccc2c(=O)n1NC(=O)Cc1ccccc1 | 100.6 | -6.3 | . | . | .
SMILES | STAT1 activator | APP 5'UTR act | FLuc stim CS | NF-kB neuron act | FLuc inhib CS
O=C(CCC1CCCCC1)Nc1ccccc1O | 96.9 | 61.0 | 0.9 | 6.38* | 8.6
Cc1ccc2nc(SCC(=O)Nc3ccc(C(N)=O)cc3)[nH]c2c1 | 96.8 | 5.4 | 1 | 0.97 | 2.1
Cn1c(CN2CCCC2)nc2cc(NC(=O)c3ccc(Cl)cc3)ccc21 | 146.1* | 37.7 | 0.9 | 1.33 | 6.3
Cc1nc(SCC(=O)Nc2c(C)n(C)n(-c3ccccc3)c2=O)[nH]c(=O)c1C | 104.4 | -27.4 | . | . | .
O=c1c2ccccc2cnn1-c1nc2ccccc2[nH]1 | 11.9 | -69.3 | 0 | 0.22 | 97.6*
C=CCn1c(C)cc(C2=NNC(=NC(C)(C)C)SC2)c1C | 107.8 | 127.6 | 0.1 | 0.37 | 89.7*
CC(C)[C@H](NC(=O)c1ccco1)C(=O)OCC(=O)Nc1ccccc1OC(F)F | 94.3 | -12.3 | 1 | 1.33 | 1.3
CCOc1cc(/C=C/c2cc(C(=O)O)c3ccccc3n2)ccc1O | 102.7 | 2.9 | 0.3 | 1.57 | 72.9*
COc1ccc(NC(=O)CSc2nc(N)c3cc4c(nc3n2)CCCC4)cc1 | 105.7 | 37.7 | 0.4 | 1.14 | 61.6*
Oc1ccccc1/C=N/Nc1cccc2cccnc12 | 89.7 | 88.9 | 0.6 | 12.3* | 43.7
O=C1CC(c2ccccc2)Cc2nc(N3CCc4ccccc43)ncc21 (stereo not drawn) | 102.1 | 1.8 | . | . | .
Cc1ccccc1C(=O)Nc1cccc(NC(=O)Cn2cnc3c(=O)n(C)c(=O)n(C)c32)c1 | 95.6 | -13.4 | 1 | 5.42* | -0.2
c1ccc2sc(-c3ccc4c(c3)OCO4)nc2c1 | 96.0 | 168.5* | 0.1 | 6.33* | 89.0*
O=C(/C=C/c1cccs1)NC(=S)NNC(=O)Cc1cccs1 | 90.8 | 8.6 | 1.1 | 0.71 | -6.4
CC1CCN(C(=O)CSc2nc3ccccc3s2)CC1 | 131.9* | 94.1 | 1 | 2.78 | 4.0
O=C(NNc1nc2cc3c(cc2s1)OCO3)c1cccc(F)c1 | 108.8 | 30.6 | 1 | 2.01 | 3.1
COC(=O)c1ccc(OS(=O)(=O)N(C)C)cc1 | 129.9* | 26.8 | 0.9 | 1.04 | 9.1
COc1ccc(CNC(=O)CS(=O)CC(=O)O)cc1OC (stereo not drawn) | 102.7 | -22.9 | 1 | 1.08 | 1.8
Cc1ccc(NC(=O)c2ccco2)c(NC(=O)Cc2cccs2)c1 | 94.6 | -16.8 | 1.1 | 0.8 | -6.5
O=C(NC1=NCCS1)Nc1ccccc1 | 134.6* | 53.2 | 0.6 | 2.45 | 42.1
c1ccc(-c2noc(C3CCCCC3)n2)nc1 | 130.8* | 101.3 | 0.6 | 2.67 | 35.2
COC(=O)c1ccc(-c2nc(-c3ccc(Br)o3)no2)cc1 | 108.1 | 4.0 | 0.9 | 2.24 | 8.6
CN(C(=O)C1CCOC1)c1nnc(-c2ccccn2)s1 (stereo not drawn) | 131.7* | 13.2 | 1 | 1.9 | 4.7
CNc1nc(SCc2ccc(C)cc2)nc2c1CCCC2 | 100.5 | 9.9 | 1 | 1.21 | -1.1
Cc1nn(-c2ccccc2)c(N)c1C(O)(C(F)(F)F)C(F)(F)F | 93.0 | -2.9 | 1.1 | 0.93 | -6.2
Cc1n[nH]c(C)c1S(=O)(=O)N1CCN(C2CCCCC2)CC1 | 105.1 | -13.4 | 1 | 1.19 | -1.0
O=C(Nc1ccc2oc(-c3ccccc3F)nc2c1)c1ncn[nH]1 | 136.5* | 137.5* | 0.5 | 5.35* | 52.9*
CC(Oc1ccccc1)C(=O)NC1=NCCS1 (stereo not drawn) | 133.7* | 57.9 | 0.9 | . | 7.3
CCCSc1nsc(NC(=O)CCC)n1 | 131.0* | 193.9* | 0.7 | 6.43* | 26.3
CN(C)S(=O)(=O)c1cc(NC(=O)COC(=O)CCSc2ccc(Cl)cc2)ccc1Cl | 93.2 | 16.0 | 1 | 1.2 | -0.6
